Converted amounts (≈) assume the structure as drawn.
Tests used:
[1] = biological target: T1, Decaprenylphosphoryl-beta-D-ribose oxidase (Mycobacterium tuberculosis (strain ATCC 25618 / H37Rv)) (UniProt P9WJF1); assay: Inhibition of Mycobacterium tuberculosis H37Rv DprE1 assessed as reduction in bacterial growth measured after 7 to 10 days by broth microdilution method
T1 sequence (whole entry): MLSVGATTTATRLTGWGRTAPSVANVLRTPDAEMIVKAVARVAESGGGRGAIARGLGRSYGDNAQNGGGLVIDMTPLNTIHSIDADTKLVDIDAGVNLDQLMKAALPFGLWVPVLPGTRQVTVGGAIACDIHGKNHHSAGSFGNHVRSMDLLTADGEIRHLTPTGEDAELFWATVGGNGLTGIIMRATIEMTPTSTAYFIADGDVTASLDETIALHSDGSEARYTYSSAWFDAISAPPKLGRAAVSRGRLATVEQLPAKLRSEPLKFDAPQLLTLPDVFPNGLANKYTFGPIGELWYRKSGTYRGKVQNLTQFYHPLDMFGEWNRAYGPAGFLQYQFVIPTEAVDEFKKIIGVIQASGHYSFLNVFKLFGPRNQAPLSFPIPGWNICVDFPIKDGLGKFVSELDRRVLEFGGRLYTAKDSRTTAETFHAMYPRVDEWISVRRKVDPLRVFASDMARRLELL
In short: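 Whole-cell growth assay of M. tuberculosis H37Rv in 7H9 broth. MIC is taken as the lowest concentration giving complete inhibition of observable growth.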

[2] = Selectivity ratio of MIC90 for inhibition of DprE1-mediated growth of Mycobacterium tuberculosis H37Rv to MIC90 for inhibition of DprE1-mediated growth of Mycobacterium tuberculosis CDC1551
[3] = Selectivity ratio of MIC90 for inhibition of DprE1-mediated growth of Mycobacterium tuberculosis H37Rv to MIC90 for inhibition of DprE1-mediated growth of Mycobacterium tuberculosis Erdman
[4] = Kinetic aqueous solubility of the compound in pH 7.4 phosphate buffer incubated for 4.5 hrs under shaking condition by LC-MS/MS analysis; type: physicochemical; settings: read-out: Kinetic_solubility
In short: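 Kinetic solubility measured in phosphate-buffered saline at pH 7.4, with compound quantified by LC–MS/MS.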

[5] = Half life in mouse liver microsomes at 2.5 uL preincubated for 5 mins followed by NADPH addition and measured by LC-MS/MS analysis; type: ADME, Microsome
[6] = Half life in […] microsomes at 2.5 uL preincubated for 5 mins followed by NADPH addition and measured by LC-MS/MS analysis; type: ADME, Liver, Microsome
[7] = Intrinsic clearance in mouse liver microsomes at 2.5 uL preincubated for 5 mins followed by NADPH addition and measured by LC-MS/MS analysis; type: ADME, Microsome; settings: read-out: CLH
[8] = Intrinsic clearance in human liver microsomes at 2.5 uL preincubated for 5 mins followed by NADPH addition and measured by LC-MS/MS analysis; type: ADME, Microsome; settings: read-out: CLH
[9] = Protein binding in plasma (unknown origin) measured after 5 hrs by equilibrium dialysis method; type: ADME, cell-free; settings: read-out: PPB (converted)
[10] = Stability of the compound in plasma (unknown origin); type: ADME, cell-free
[11] = Cmax in specific pathogen free ICR mouse at 10 mg/kg, po by LC/TSQ-MS analysis; type: ADME, organism-based; design: dose 10 mg/kg, route oral; settings: in vivo
In short: (§1)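 ICR mice dosed once with compound, intravenously at 2 mg/kg or orally at 10 mg/kg. Plasma pharmacokinetic parameters derived per route: AUC, Cmax, clearance, mean residence time, Vd, terminal elimination half-life, and oral bioavailability from the p.o. versus i.v. comparison.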

[12] = Terminal half life in specific pathogen free ICR mouse at 10 mg/kg, po by LC/TSQ-MS analysis; type: ADME, organism-based; settings: in vivo, read-out: beta t1/2 (converted); in short: as §1
[13] = Mean residence time in specific pathogen free ICR mouse at 10 mg/kg, po by LC/TSQ-MS analysis; type: ADME, organism-based; settings: in vivo; in short: as §1
[14] = AUC in specific pathogen free ICR mouse at 10 mg/kg, po by LC/TSQ-MS analysis; type: ADME, organism-based; settings: in vivo; in short: as §1
[15] = Oral bioavailability in specific pathogen free ICR mouse at 10 mg/kg by LC/TSQ-MS analysis; type: ADME, organism-based; settings: in vivo; in short: as §1
[16] = Cmax in specific pathogen free ICR mouse at 2 mg/kg, iv by LC/TSQ-MS analysis; type: ADME, organism-based; design: dose 2 mg/kg, route intravenous; settings: in vivo; in short: as §1
[17] = Terminal half life in specific pathogen free ICR mouse at 2 mg/kg, iv by LC/TSQ-MS analysis; type: ADME, organism-based; settings: in vivo, read-out: beta t1/2 (converted); in short: as §1
[18] = Mean residence time in specific pathogen free ICR mouse at 2 mg/kg, iv by LC/TSQ-MS analysis; type: ADME, organism-based; settings: in vivo; in short: as §1
[19] = AUC in specific pathogen free ICR mouse at 2 mg/kg, iv by LC/TSQ-MS analysis; type: ADME, organism-based; settings: in vivo; in short: as §1
[20] = Intrinsic clearance in specific pathogen free ICR mouse at 2 mg/kg, iv by LC/TSQ-MS analysis; type: ADME, organism-based; settings: in vivo
[21] = Volume of distribution in specific pathogen free ICR mouse at 2 mg/kg, iv by LC/TSQ-MS analysis; type: ADME, organism-based; settings: in vivo; in short: as §1
[22] = Ratio of test compound kinetic aqueous solubility to PBTZ169 kinetic aqueous solubility; type: physicochemical; settings: buffer

Row | SMILES | MIC [1] [µM] | Selectivity ratio [2] | Selectivity ratio [3] | solubility kinetic at 4.5 h [4] [µg/mL] | half-life [5] [min] | half-life [6] [min] | microsomal CLint [7] [µL/min/mg] | microsomal CLint [8] [µL/min/mg] | fraction unbound at 5 h [9] | Stability [10] [%] | further results
1 | O=c1nc(N2CCC3(CCN(CC4CCCCC4)C3)C2)sc2c([N+](=O)[O-])cc(C(F)(F)F)cc12 (stereo unspecified) | 0.256 (≈ 0.127 µg/mL) | < 4 | < 4 | – | – | – | – | – | – | – | –
2 | O=c1nc(N2CCC3(CC2)CN(CC2CCCCC2)C3)sc2c([N+](=O)[O-])cc(C(F)(F)F)cc12 | 0.512 (≈ 0.254 µg/mL) | < 4 | < 4 | – | – | – | – | – | – | – | –
3 | O=c1nc(N2C[C@@H]3[C@H](C2)[C@H]3NCC2CCCCC2)sc2c([N+](=O)[O-])cc(C(F)(F)F)cc12 | 0.032 (≈ 0.015 µg/mL) | < 4 | < 4 | 4.8 (≈ 10.2 µM) | 65.2 | 76.6 | 10.6 | 9.05 | 0.005 | 91.4 | Cmax [11]: 195 ng/mL; half-life [12]: 131 min; MRT [13]: 185 min; AUC [14]: 791 ng·h/mL; bioavailability [15]: 27.4%; Cmax [16]: 483 ng/mL; half-life [17]: 152 min; MRT [18]: 134 min; AUC [19]: 576 ng·h/mL; CL [20]: 58.2 mL/min/kg; Vd [21]: 12.8 L/kg
4 | O=c1nc(N2CC3(CN(CC4CCCCC4)C3)C2)sc2c([N+](=O)[O-])cc(C(F)(F)F)cc12 | 0.256 (≈ 0.12 µg/mL) | < 4 | < 4 | – | – | – | – | – | – | – | –
5 | O=c1nc(N2CCCC3(CCCCN3CC3CCCCC3)C2)sc2c([N+](=O)[O-])cc(C(F)(F)F)cc12 (stereo unspecified) | 1.02 (≈ 0.537 µg/mL) | < 4 | < 4 | – | – | – | – | – | – | – | –
6 | O=c1nc(N2C[C@H]3C[C@@H](C2)N3CC2CCCCC2)sc2c([N+](=O)[O-])cc(C(F)(F)F)cc12 | 0.128 (≈ 0.06 µg/mL) | < 4 | < 4 | – | – | – | – | – | – | – | –
7 | O=c1nc(N2C[C@H]3C[C@@H]2CN3CC2CCCCC2)sc2c([N+](=O)[O-])cc(C(F)(F)F)cc12 | 0.064 (≈ 0.03 µg/mL) | < 4 | < 4 | 14.6 (≈ 31.2 µM) | 7.05 | 26.6 | 98.4 | 26.1 | 0.004 | 81.9 | Ratio [22]: 1600
8 | O=c1nc(N2[C@@H]3C[C@H]2CN(CC2CCCCC2)C3)sc2c([N+](=O)[O-])cc(C(F)(F)F)cc12 | 0.128 (≈ 0.06 µg/mL) | < 4 | < 4 | – | – | – | – | – | – | – | –
9 | O=c1nc(N2CC3CCC2CN3CC2CCCCC2)sc2c([N+](=O)[O-])cc(C(F)(F)F)cc12 (stereo unspecified) | 0.032 (≈ 0.0154 µg/mL) | < 4 | < 4 | < 0.029 | 27.3 | 30.6 | 25.4 | 22.7 | 0.001 | 102 | –
10 | O=c1nc(N2CC3(CCN(CC4CCCCC4)CC3)C2)sc2c([N+](=O)[O-])cc(C(F)(F)F)cc12 | 1.02 (≈ 0.508 µg/mL) | < 4 | < 4 | – | – | – | – | – | – | – | –
11 | O=c1nc(N2CCC3(CC2)CC3)sc2c([N+](=O)[O-])cc(C(F)(F)F)cc12 | 0.016 (≈ 0.00617 µg/mL) | < 4 | < 4 | 0.3 (≈ 0.778 µM) | 8.33 | 43 | 83.3 | 16.1 | 0.006 | 93.3 | –
12 | O=c1nc(N2CCC3(CCN(CC4CCCCC4)C3)CC2)sc2c([N+](=O)[O-])cc(C(F)(F)F)cc12 | 0.128 (≈ 0.0654 µg/mL) | < 4 | < 4 | – | – | – | – | – | – | – | –
13 | O=c1nc(N2CCN(CC3CCCCC3)CC2)sc2c([N+](=O)[O-])cc(C(F)(F)F)cc12 [MACOZINONE] | 0.002 (≈ 0.000913 µg/mL) | < 4 | < 4 | < 0.01 | 34.4 | 43 | 20.1 | 16.5 | 0.001 | 88.7 | –

Source: ChEMBL document CHEMBL4400578, “Spirocyclic and Bicyclic 8-Nitrobenzothiazinones for Tuberculosis with Improved Physicochemical and Pharmacokinetic Properties” (ACS Med Chem Lett, 2019)
